KCNK9 inh-1: human KCNK9 channel inhibition | actives 1.2% (n = 310,000) | HEK293 KCNK9, FluxOR thallium flux fluorescence; stronger effect = lower value | Q9NPC2 | B-score at 10 µM;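 active = ratio B-score over 3 SD below the library mean, with starting fluorescence within 5 SD of its mean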;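 note: negative B-score means less thallium flux so channel inhibition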
Target sequence (Q9NPC2 whole entry, looked up): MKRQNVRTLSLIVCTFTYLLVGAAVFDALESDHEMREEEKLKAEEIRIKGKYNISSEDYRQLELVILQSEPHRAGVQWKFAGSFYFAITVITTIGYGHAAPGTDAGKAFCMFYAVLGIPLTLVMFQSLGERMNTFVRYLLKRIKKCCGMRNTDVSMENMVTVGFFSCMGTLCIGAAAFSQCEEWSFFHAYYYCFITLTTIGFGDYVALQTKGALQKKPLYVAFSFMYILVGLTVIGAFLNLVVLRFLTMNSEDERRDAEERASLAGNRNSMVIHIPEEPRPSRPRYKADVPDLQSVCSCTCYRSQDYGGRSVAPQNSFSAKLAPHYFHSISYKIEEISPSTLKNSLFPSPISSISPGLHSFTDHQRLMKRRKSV
KCNK3 block: human KCNK3 channel inhibition, primary screen; O14649; CHO-KCNK3 thallium flux, FluxOR fluorescence; stronger effect = lower value; B-score at 10 µM; actives 0.84% (n = 340,000);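 active = B-score under library mean minus 4 SD, starting fluorescence ratio at most library mean plus 5 SD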;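 note: more negative B-score means stronger inhibition of thallium flux through KCNK3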
hERG protect: shields human hERG channel from block by proarrhythmic agents. Q12809. CHO-hERG, FluxOR thallium flux, dofetilide IC70 present. activation (rescue from dofetilide block), less the hit threshold, % at 10 µM. actives 0.51% (n = 310,000);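 active = activation above the mean of controls blocked by dofetilide plus 5 SD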;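 note: thallium influx through hERG after potassium depolarization seen as dye fluorescence rise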
KCNQ1 pot: human KCNQ1 channel potentiation or activation; AID 2648; B-score at 10 µM; CHO-K1 KCNQ1, thallium flux FluxOR fluorescence; stronger effect = higher value; actives 0.35% (n = 310,000); P51787;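 active = fluorescence ratio B-score, a plate-corrected score, at least three library SD, with initial intensity B-score within 5 SD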
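Medium – assay buffer, equal DMSO in all wells · Material – CHO-K1 cell line with stable KCNQ1 potassium channel expression · Signal – kinetic FluxOR thallium fluorescence, 10-s 1-Hz baseline, 110-s post-stimulus read · Compound – single concentration per compound, DMSO matched to controls · Schedule – 37 °C overnight plating, 90-min dark dye load, 20-min compound pretreatment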
KCNQ1 block: inhibitors of human KCNQ1 potassium channel; P51787; CHO-K1 KCNQ1, FluxOR thallium flux fluorescence; stronger effect = higher value; B-score at 10 µM; actives 1.3% (n = 310,000); AID 2642;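 active = compounds whose thallium flux B-score, printed positive for inhibition, exceeds three library SD while starting fluorescence stays within three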;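 note: channel opened by potassium depolarization with thallium stimulus after 20 min compound exposure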
Kir21 block: Kir2.1 (mouse) channel inhibition. P35561. HEK293-Kir2.1, FluxOR thallium flux fluorescence; stronger effect = lower value. B-score at 10 µM. actives 0.85% (n = 310,000);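 active = fluorescence ratio B-score at or below minus 3 SD of library scores, with starting-brightness B-score within 2 SD, cut at about -4.2 in these data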;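 note: channel flux triggered by added potassium and thallium sulfate stimulus; B-score of peak minus minimum fluorescence over baseline after thallium stimulus; more negative B-score means stronger Kir2.1 block with less thallium influx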
hERG inh: counter-screen for Kir2.1 inhibitors: effect on human hERG; hERG-expressing cells, thallium flux; AID 2236; shares compounds with Kir21 block; actives 20% (n = 320); inhibition, % at 10 µM;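 note: host cells are CHO cells stably expressing hERG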
KCNK9 inh-2: selectivity of Kir2.1 inhibitors: effect on human KCNK9; KCNK9-expressing cells, ion flux inhibition; shares compounds with Kir21 block; inhibition, % at 10 µM; AID 2329; actives 5% (n = 320)
Kir21 ephys inh: mouse Kir2.1 inward rectifier channel inhibition. shares compounds with Kir21 block. Kir2.1 cells, automated patch-clamp current inhibition. inhibition, % at 25 µM. actives 71% (n = 320)
Each line names hits and unclear results; the compound was inactive in the other large screens (follow-up assays come after a bar, where shown). Sampled rows, rich in hits. Any-hit rate of the full collection: about 3.7%. Unless noted, the rule behind the calls is not given here.

CC12CCC(C(=O)N(CSC(=S)N/N=C\c3ccccc3Cl)C1=O)C2(C)C (stereo unspecified)	KCNQ1 pot 35
COc1cc(C(=O)NCC(c2ccc(F)cc2)N2CCOCC2)ccc1OCc1ccccc1Cl (stereo unspecified)	KCNQ1 block 10
COc1cc(C(=S)N2CCOCC2)cc(Br)c1OS(=O)(=O)c1ccccc1	none
CN(C)N1C(N)=C(C#N)C(c2ccc3c(c2)OCO3)C2=C1CC(C)(C)CC2=O (stereo unspecified)	none
CC(CCc1ccccc1)NC(=S)NC(=O)c1ccco1 (stereo unspecified)	hERG protect 25, KCNQ1 pot 24
O=[N+]([O-])/C=C/c1cc2ccccc2[nH]1	KCNQ1 block 6
CC(C)(c1ccccc1)c1ccc(OCCCNCCO)cc1	Kir21 block -8.6 | hERG inh inactive | KCNK9 inh-2 inactive | Kir21 ephys inh 59%
O=C(NCCOc1ccccc1F)C1CCC(=O)N(CC2CCCCC2)C1 (stereo unspecified)	none
COc1ccc(C(=O)NC2CCCc3c2cnn3-c2ccccc2F)o1 (stereo unspecified)	none
Cc1cc2c(cc1C)CSC(c1ccccc1OC(=O)C(C)(C)C)SC2	KCNQ1 block 6
CCc1ccc(NC(=O)C(C)OC(=O)Cc2cc(OC)c(OC)c(OC)c2)cc1 (stereo unspecified)	KCNK3 block -10.5 (no result: KCNK9 inh-1, hERG protect, KCNQ1 pot, KCNQ1 block, Kir21 block)
CCOC(=O)c1c(CSc2ccccc2)n(C)c2cc(Br)c(OC)c(O)c12	KCNQ1 block 6
O=S(=O)(c1ccccc1)N1CCN(c2ncnc3scc(-c4ccccc4)c23)CC1	none
CC(C)(C)c1cc(C(=O)NNC(=O)c2ccc(Cl)cc2)no1	hERG protect 5.7, KCNQ1 pot 18
COc1ccccc1-c1c(C)oc2cc(OC(=O)c3ccco3)ccc2c1=O	Kir21 block -9.2
C(=N\N1CCN(C2c3ccccc3-c3ccccc32)CC1)/c1ccccn1	none
Cc1onc(-c2ccccc2Cl)c1C(=O)N1CCOC12CCCCC2	none
O=C(CSCc1ccc(Br)cc1)Nc1ccc(S(=O)(=O)N2CCOCC2)cc1	none
Cc1cccc(C(=O)NNC(=O)c2c(-c3ccccc3Cl)noc2C)c1O	none
Cc1ccc(C(=O)C=CNNC(=O)c2ccccc2)cc1	none
Nc1c(-c2ccccc2Cl)cnn1-c1cccc([N+](=O)[O-])c1	KCNK9 inh-1 -7.6
CCCCN(CCCC)CCNC(=O)c1cn(C)c2ccc(S(=O)(=O)N3CCCC3)cc2c1=O	none
Cc1c(-c2ccccc2)sc2nc[nH]c(=S)c12	hERG protect 29.8, KCNQ1 pot 91
CCC1(C)C(Nc2c(C)cccc2C)=NC(=S)N1c1ccc(NC(C)=O)cc1 (stereo unspecified)	none
O=C(CCC(=O)Nc1ccccc1)N/N=C/c1ccc2c(c1)OCO2	none
COc1ccc(CN2CCC(C(=O)Nc3ccc(Oc4cccnc4)cc3)CC2)cc1	Kir21 block -5.38
CCOc1ccc(/C=C2\SC(=O)N(CCNC(=O)C3COc4ccccc4O3)C2=O)cc1OC (stereo unspecified)	none
c1ccc(CN2CCC3CC2c2cc(N4CCOCC4)ccc23)cc1 (stereo unspecified)	none (no result: KCNK9 inh-1, hERG protect, KCNQ1 pot, KCNQ1 block, Kir21 block)
S=C(Nc1ccccc1)Nc1ccc(Br)cc1	KCNQ1 block 6
CSc1cccc(NC(N)=O)c1	none
Cc1cc(Cl)ccc1OC(C)C(=O)NC(C)C1CCCO1 (stereo unspecified)	Kir21 block -8.5 | hERG inh inactive | KCNK9 inh-2 inactive | Kir21 ephys inh 9.2%
